Reference: ChEMBL document CHEMBL3526002, “Tissue distribution and identification of radioactivity components at elimination phase after oral administration of [¹⁴C]CS-1036, an α-amylase inhibitor, to rats” (Drug Metab Dispos, 2013)

How the values were obtained:
Settings in all cases: in vivo
Heart [1] = assay: Drug uptake in albino F344/DuCrlCrlj rat heart assessed as ng equivalent of CS-1036 at 5 mg/kg, po after 4 hrs by liquid scintillation counting; format: ADME, organism-based; set-up: dose 5 mg/kg, dosed compound name [14C]CS-1036, route oral
Cerebrum [2] = assay: Drug uptake in albino F344/DuCrlCrlj rat cerebrum assessed as ng equivalent of CS-1036 at 5 mg/kg, po after 4 hrs by liquid scintillation counting; format: ADME, organism-based; set-up: dose 5 mg/kg, dosed compound name [14C]CS-1036, route oral
Method in brief: (§1)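 Single oral [14C]CS-1036 at 5 mg/kg was given to male rats (159–167 g; n = 3). Cerebrum was collected after aortic bleeding at 1, 4, 8, 24, 72, 168 or 336 h, weighed, and homogenized in 2 volumes of saline. A 0.5 ml aliquot was solubilized in Soluene-350 and counted by LSC with external-standard correction. Results are in ng equivalent/g tissue from specific activity and sample weight.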

Aorta [3] = assay: Drug uptake in albino F344/DuCrlCrlj rat aorta at 5 mg/kg, po after 168 hrs by liquid scintillation counting; format: ADME, organism-based; set-up: dose 5 mg/kg, dosed compound name [14C]CS-1036, route oral
Lung [4] = assay: Drug uptake in albino F344/DuCrlCrlj rat lung assessed as ng equivalent of CS-1036 at 5 mg/kg, po after 168 hrs by liquid scintillation counting; format: ADME, organism-based; set-up: dose 5 mg/kg, dosed compound name [14C]CS-1036, route oral
[5] = Drug uptake in albino F344/DuCrlCrlj rat mandibular gland at 5 mg/kg, po after 24 hrs by liquid scintillation counting; format: ADME, organism-based; set-up: dose 5 mg/kg, dosed compound name [14C]CS-1036, route oral
[6] = Drug uptake in albino F344/DuCrlCrlj rat eyeball assessed as ng equivalent of CS-1036 at 5 mg/kg, po after 4 hrs by liquid scintillation counting; format: ADME, organism-based; set-up: dose 5 mg/kg, dosed compound name [14C]CS-1036, route oral
Blood = assay: Drug uptake in albino F344/DuCrlCrlj rat blood at 5 mg/kg, po after 168 hrs by liquid scintillation counting; format: ADME, organism-based; set-up: dose 5 mg/kg, dosed compound name [14C]CS-1036, route oral
Method in brief: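 Male F344/DuCrlCrlj rats (159–167 g; n = 3 per time point) received a single oral dose of [14C]CS-1036 at 5 mg/kg. Blood was taken from the abdominal aorta at 1, 4, 8, 24, 72, 168 and 336 h. Radioactivity was counted by LSC with external-standard efficiency correction. Results were converted to ng equivalent of CS-1036/ml using specific activity and sample volume, and reported as mean + S.D.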

Stomach [7] = assay: Drug uptake in albino F344/DuCrlCrlj rat stomach assessed as ng equivalent of CS-1036 at 5 mg/kg, po after 336 hrs by liquid scintillation counting; format: ADME, organism-based; set-up: dose 5 mg/kg, dosed compound name [14C]CS-1036, route oral
Stomach [8] = assay: Drug uptake in albino F344/DuCrlCrlj rat stomach assessed as ng equivalent of CS-1036 at 5 mg/kg, po after 1 hr by liquid scintillation counting; format: ADME, organism-based; set-up: dose 5 mg/kg, dosed compound name [14C]CS-1036, route oral
Liver [9] = assay: Drug uptake in albino F344/DuCrlCrlj rat liver at 5 mg/kg, po after 72 hrs by liquid scintillation counting; format: ADME, organism-based; set-up: dose 5 mg/kg, dosed compound name [14C]CS-1036, route oral
Spleen = assay: Drug uptake in albino F344/DuCrlCrlj rat spleen assessed as ng equivalent of CS-1036 at 5 mg/kg, po after 1 hr by liquid scintillation counting; format: ADME, organism-based; set-up: dose 5 mg/kg, dosed compound name [14C]CS-1036, route oral
Kidney = assay: Drug uptake in albino F344/DuCrlCrlj rat kidney at 5 mg/kg, po after 4 hrs by liquid scintillation counting; format: ADME, organism-based; set-up: dose 5 mg/kg, dosed compound name [14C]CS-1036, route oral
Lung [10] = assay: Drug uptake in albino F344/DuCrlCrlj rat lung at 5 mg/kg, po after 4 hrs by liquid scintillation counting; format: ADME, organism-based; set-up: dose 5 mg/kg, dosed compound name [14C]CS-1036, route oral
Cerebellum = assay: Drug uptake in albino F344/DuCrlCrlj rat cerebellum at 5 mg/kg, po after 4 hrs by liquid scintillation counting; format: ADME, organism-based; set-up: dose 5 mg/kg, dosed compound name [14C]CS-1036, route oral
[11] = Drug uptake in albino F344/DuCrlCrlj rat skeletal muscle assessed as ng equivalent of CS-1036 at 5 mg/kg, po after 72 hrs by liquid scintillation counting; format: ADME, organism-based, Muscle tissue; set-up: dose 5 mg/kg, dosed compound name [14C]CS-1036, route oral
Plasma = assay: Drug metabolism in albino F344/DuCrlCrlj rat plasma assessed as (2R,3R,4R)-2-(hydroxymethyl)pyrrolidine-3,4-diol formation at 10 mg/kg, po after 8 to 72 hrs by liquid scintillation counting; format: ADME, organism-based; set-up: dose 10 mg/kg, dosed compound name [14C]CS-1036, route oral
[12] = Drug uptake in albino F344/DuCrlCrlj rat urinary bladder assessed as ng equivalent of CS-1036 at 5 mg/kg, po after 72 hrs by liquid scintillation counting; format: ADME, organism-based; set-up: dose 5 mg/kg, dosed compound name [14C]CS-1036, route oral
[13] = Drug uptake in albino F344/DuCrlCrlj rat eyeball assessed as ng equivalent of CS-1036 at 5 mg/kg, po after 168 hrs by liquid scintillation counting; format: ADME, organism-based; set-up: dose 5 mg/kg, dosed compound name [14C]CS-1036, route oral
Aorta [14] = assay: Drug uptake in albino F344/DuCrlCrlj rat aorta assessed as ng equivalent of CS-1036 at 5 mg/kg, po after 72 hrs by liquid scintillation counting; format: ADME, organism-based; set-up: dose 5 mg/kg, dosed compound name [14C]CS-1036, route oral
Liver [15] = assay: Drug uptake in albino F344/DuCrlCrlj rat liver assessed as ng equivalent of CS-1036 at 5 mg/kg, po after 168 hrs by liquid scintillation counting; format: ADME, organism-based; set-up: dose 5 mg/kg, dosed compound name [14C]CS-1036, route oral
Zone of skin = assay: Drug uptake in albino F344/DuCrlCrlj rat skin assessed as ng equivalent of CS-1036 at 5 mg/kg, po after 72 hrs by liquid scintillation counting; format: ADME, organism-based; set-up: dose 5 mg/kg, dosed compound name [14C]CS-1036, route oral
Heart [16] = assay: Drug uptake in albino F344/DuCrlCrlj rat heart assessed as ng equivalent of CS-1036 at 5 mg/kg, po after 336 hrs by liquid scintillation counting; format: ADME, organism-based; set-up: dose 5 mg/kg, dosed compound name [14C]CS-1036, route oral
[17] = Drug uptake in albino F344/DuCrlCrlj rat mandibular gland assessed as ng equivalent of CS-1036 at 5 mg/kg, po after 4 hrs by liquid scintillation counting; format: ADME, organism-based; set-up: dose 5 mg/kg, dosed compound name [14C]CS-1036, route oral
[18] = Drug uptake in albino F344/DuCrlCrlj rat mandibular gland at 5 mg/kg, po after 1 hr by liquid scintillation counting; format: ADME, organism-based; set-up: dose 5 mg/kg, dosed compound name [14C]CS-1036, route oral
[19] = Drug uptake in albino F344/DuCrlCrlj rat brown fat at 5 mg/kg, po after 336 hrs by liquid scintillation counting; format: ADME, organism-based, Brown adipose tissue; set-up: dose 5 mg/kg, dosed compound name [14C]CS-1036, route oral
[20] = Drug uptake in albino F344/DuCrlCrlj rat skeletal muscle assessed as ng equivalent of CS-1036 at 5 mg/kg, po after 8 hrs by liquid scintillation counting; format: ADME, organism-based, Muscle tissue; set-up: dose 5 mg/kg, dosed compound name [14C]CS-1036, route oral
Heart [21] = assay: Drug uptake in albino F344/DuCrlCrlj rat heart assessed as ng equivalent of CS-1036 at 5 mg/kg, po after 24 hrs by liquid scintillation counting; format: ADME, organism-based; set-up: dose 5 mg/kg, dosed compound name [14C]CS-1036, route oral
Liver [22] = assay: Drug uptake in albino F344/DuCrlCrlj rat liver at 5 mg/kg, po after 1 hr by liquid scintillation counting; format: ADME, organism-based; set-up: dose 5 mg/kg, dosed compound name [14C]CS-1036, route oral
Liver [23] = assay: Drug uptake in albino F344/DuCrlCrlj rat liver at 5 mg/kg, po after 24 hrs by liquid scintillation counting; format: ADME, organism-based; set-up: dose 5 mg/kg, dosed compound name [14C]CS-1036, route oral
[24] = Drug uptake in albino F344/DuCrlCrlj rat bone marrow assessed as ng equivalent of CS-1036 at 5 mg/kg, po after 72 hrs by liquid scintillation counting; format: ADME, organism-based; set-up: dose 5 mg/kg, dosed compound name [14C]CS-1036, route oral
Aorta [25] = assay: Drug uptake in albino F344/DuCrlCrlj rat aorta assessed as ng equivalent of CS-1036 at 5 mg/kg, po after 168 hrs by liquid scintillation counting; format: ADME, organism-based; set-up: dose 5 mg/kg, dosed compound name [14C]CS-1036, route oral
Aorta [26] = assay: Drug uptake in albino F344/DuCrlCrlj rat aorta assessed as ng equivalent of CS-1036 at 5 mg/kg, po after 1 hr by liquid scintillation counting; format: ADME, organism-based; set-up: dose 5 mg/kg, dosed compound name [14C]CS-1036, route oral
[27] = Drug uptake in albino F344/DuCrlCrlj rat thyroid gland assessed as ng equivalent of CS-1036 at 5 mg/kg, po after 1 hr by liquid scintillation counting; format: ADME, organism-based; set-up: dose 5 mg/kg, dosed compound name [14C]CS-1036, route oral
Cerebrum [28] = assay: Drug uptake in albino F344/DuCrlCrlj rat cerebrum assessed as ng equivalent of CS-1036 at 5 mg/kg, po after 168 hrs by liquid scintillation counting; format: ADME, organism-based; set-up: dose 5 mg/kg, dosed compound name [14C]CS-1036, route oral; method in brief: as §1

Radiolabel recovery (Heart [1]): 7 ngequiv/g
Radiolabel recovery (Cerebrum [2]): 1.4 ngequiv/g
Radiolabel recovery (Aorta [3]): 18.1 ngequiv/g
Radiolabel recovery (Lung [4]): 8.2 ngequiv/g
Radiolabel recovery [5]: 118 ngequiv/g
Radiolabel recovery [6]: 4.8 ngequiv/g
Radiolabel recovery (Blood): 8.55 ngequiv/ml
Radiolabel recovery (Stomach [7]): 5.1 ngequiv/g
Radiolabel recovery (Stomach [8]): 640 ngequiv/g
Radiolabel recovery (Liver [9]): 446 ngequiv/g
Radiolabel recovery (Spleen): 57.2 ngequiv/g
Radiolabel recovery (Kidney): 383 ngequiv/g
Radiolabel recovery (Lung [10]): 37.8 ngequiv/g
Radiolabel recovery (Cerebellum): 11.2 ngequiv/g
Radiolabel recovery [11]: 9.2 ngequiv/g
Drug metabolism (Plasma): metabolite_detected
Radiolabel recovery [12]: 6.8 ngequiv/g
Radiolabel recovery [13]: 2.3 ngequiv/g
Radiolabel recovery (Aorta [14]): 16.1 ngequiv/g
Radiolabel recovery (Liver [15]): 9.1 ngequiv/g
Radiolabel recovery (Zone of skin): 48.7 ngequiv/g
Radiolabel recovery (Heart [16]): 3.63 ngequiv/g
Radiolabel recovery [17]: 9.2 ngequiv/g
Radiolabel recovery [18]: 43.4 ngequiv/g
Radiolabel recovery [19]: 54.3 ngequiv/g
Radiolabel recovery [20]: 11.2 ngequiv/g
Radiolabel recovery (Heart [21]): 4.4 ngequiv/g
Radiolabel recovery (Liver [22]): 346 ngequiv/g
Radiolabel recovery (Liver [23]): 266 ngequiv/g
Radiolabel recovery [24]: 18.1 ngequiv/g
Radiolabel recovery (Aorta [25]): 6.8 ngequiv/g
Radiolabel recovery (Aorta [26]): 15.9 ngequiv/g
Radiolabel recovery [27]: 7.2 ngequiv/g
Radiolabel recovery (Cerebrum [28]): 3.11 ngequiv/g
Compound: C[C@H]1O[C@@H](O[C@H]2[C@H](O)[C@@H](O)[C@@H](O[14C@H]3[14C@H](O)[14CH2]N[14C@@H]3[14CH2]O)O[C@@H]2CO)[C@H](O)[C@@H](O)[C@@H]1O
